Measurements reported in ChEMBL document CHEMBL1151732, “Synthesis and anticancer activity comparison of phenylalkyl isoselenocyanates with corresponding naturally occurring and synthetic isothiocyanates” (J Med Chem, 2008).
The source made the active and inactive calls. The rule behind the calls is not given here.

Tests used:
UACC-903 [1] = assay: Cytotoxicity against human UACC-903 cells assessed as decrease in cell viability after 24 hrs by MTS assay relative to control; assay type: functional, cell-based; conditions: for IC50: UACC-903, 24 h
Method in brief: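 UACC 903 melanoma cells, 5×10^3 per well in DMEM with 10% FBS, were exposed after 24 h to DMSO or 5, 10 or 15 μM agent for 24 h. Viability was read by MTS tetrazolium reduction to formazan and expressed as percent of DMSO control, as the mean of three independent experiments with SEM.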

UACC-903 [2] = assay: Cytotoxicity against human UACC-903 cells after 24 hrs by MTS assay; conditions: UACC-903, 24 h
UACC-903 [3] = assay: Antiproliferative activity against human UACC-903 cells assessed as BrdU incorporation after 24 hrs by ELISA relative to control; assay type: functional, cell-based
Method in brief: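 UACC 903 cells, 5×10^3 per well, treated 24 h with DMSO vehicle or increasing concentrations of test agents. Proliferating cells were measured by BrdU incorporation with a BrdU ELISA kit. Values are expressed as percent of DMSO-treated cells, as the mean of three independent experiments with SEM.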

UACC-903 [4] = assay: Induction of apoptosis in human UACC-903 cells assessed as increase in caspase 3 activity after 24 hrs relative to control; assay type: functional, cell-based
Method in brief: (§1)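 Apoptosis was measured in UACC 903 cells seeded at 5×10^3 per well and treated 24 h with DMSO vehicle or increasing agent concentrations. Combined caspase-3/7 activity was read with the Apo-ONE homogeneous caspase-3/7 kit and reported as fold increase over vehicle-treated cells, averaged over three independent experiments with SEM.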

UACC-903 [5] = assay: Induction of apoptosis in human UACC-903 cells assessed as increase in caspase 7 activity after 24 hrs relative to control; assay type: functional, cell-based; method in brief: as §1
UACC-903 [6] = assay: Antitumor activity in human UACC-903 cells xenografted in Harlan Sprague-Dawley athymic nude mouse assessed as reduction in tumor size at 0.76 uM, ip administered three times per week; assay type: functional; parameters: scale not given: the % may be the effect or the level left
Method in brief: (§2)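 Female athymic nude mice aged 4–6 weeks received 5×10^6 UACC 903 cells s.c. in 0.2 ml DMEM/10% FBS above both rib cages. After six days they were randomized (5 mice/group, 2 tumors/mouse) and dosed i.p. with 0.76 μmoles (3 ppm selenium) Mon/Wed/Fri; controls received DMSO vehicle. Caliper tumor volume (mm³) and body weight were recorded thrice weekly.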

Mus musculus [7] = assay: Toxicity in human UACC-903 cells xenografted in Harlan Sprague-Dawley athymic nude mouse assessed as effect on body weight at 0.76 uM, ip administered three times per week; assay type: organism-based; conditions: in vivo; method in brief: as §2
T98G = assay: Cytotoxicity against human T98G cells after 24 hrs by MTS assay
PC-3 = assay: Cytotoxicity against human PC-3 cells after 24 hrs by MTS assay; conditions: PC-3, 24 h
Caco-2 = assay: Cytotoxicity against human Caco-2 cells after 24 hrs by MTS assay; conditions: Caco-2, 24 h
HT-1080 = assay: Cytotoxicity against human HT1080 cells after 24 hrs by MTS assay; conditions: HT-1080, 24 h
MDA-MB-231 = assay: Cytotoxicity against human MDA-MB-231 cells after 24 hrs by MTS assay; conditions: MDA-MB-231, 24 h
UACC-903 [8] = assay: Antitumor activity in human UACC-903 cells xenografted in Harlan Sprague-Dawley athymic nude mouse assessed as reduction in tumor size at 2.5 uM, ip administered three times per week; assay type: functional; parameters: scale not given: the % may be the effect or the level left
Method in brief: (§3)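 UACC 903 xenografts: 5×10^6 cells s.c. in 0.2 ml DMEM/10% FBS at both flanks of 4–6-week-old female athymic nude mice. From day six, mice were randomized (5/group, 2 tumors each) and given 2.5 μmoles i.p. three times weekly (Mon/Wed/Fri), with DMSO vehicle controls. Tumor size (calipers, mm³) and body weight were measured thrice weekly.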

Mus musculus [9] = assay: Toxicity in human UACC-903 cells xenografted in Harlan Sprague-Dawley athymic nude mouse assessed as effect on body weight at 2.5 uM, ip administered three times per week; assay type: organism-based; conditions: in vivo; method in brief: as §3

`CC(=O)NC(CSC(=[Se])NCCCCc1ccccc1)C(=O)O` (stereo not drawn) was tested, and the IC50 (UACC-903 [1]) was 10 µM and the IC50 (UACC-903 [2]) was 17 µM.

With `[Se]=C=NCCc1ccccc1` [PHENETHYLISOSELENOCYANATE] the Activity (UACC-903 [1]) was “Dose-dependent effect”, the Activity (UACC-903 [3]) was “Dose-dependent effect” and the Activity (UACC-903 [4]) was “Dose-dependent effect”. For the same molecule, the Activity (UACC-903 [5]) was “Dose-dependent effect”, the Activity (UACC-903 [6]) was 30% and the Activity (Mus musculus [7]) was “Non-toxic”. The IC50 (T98G) was 24 µM, the IC50 (PC-3) was 16 µM and the IC50 (Caco-2) was 11 µM. For the same molecule, the IC50 (HT-1080) was 12 µM, the IC50 (UACC-903 [2]) was 12 µM and the IC50 (MDA-MB-231) was 20 µM.

With `[Se]=C=NCc1ccccc1` [BENZYLISOSELENOCYANATE] the Activity (UACC-903 [1]) was “Dose-dependent effect”, the Activity (UACC-903 [3]) was “Dose-dependent effect” and the Activity (UACC-903 [4]) was “Dose-dependent effect”. For the same molecule, the Activity (UACC-903 [5]) was “Dose-dependent effect”, the Activity (Mus musculus [7]) was “Non-toxic” and the IC50 (T98G) was 43 µM. It also gave an IC50 (PC-3) of 24 µM, an IC50 (Caco-2) of 13 µM and an IC50 (HT-1080) of 13 µM. The IC50 (UACC-903 [2]) was 16 µM and the IC50 (MDA-MB-231) was 29 µM.

In the case of `S=C=NCCc1ccccc1` [PHENETHYLISOTHIOCYANATE], the Activity (UACC-903 [1]) is reported as “Dose-dependent effect”, the Activity (UACC-903 [3]) is reported as “Dose-dependent effect” and the Activity (UACC-903 [4]) is reported as “Dose-dependent effect”. For the same molecule, the Activity (UACC-903 [5]) was “Dose-dependent effect”, the Activity (UACC-903 [6]) was “inactive” and the Activity (UACC-903 [8]) was 40%. For the same molecule, the Activity (Mus musculus [9]) was “Non-toxic”, the IC50 (T98G) was > 100 µM and the IC50 (PC-3) was 24 µM. For the same molecule, the IC50 (Caco-2) was 14 µM, the IC50 (HT-1080) was 15 µM and the IC50 (UACC-903 [2]) was 12 µM. It also gave an IC50 (MDA-MB-231) of 38 µM.

`[Se]=C=NCCCCc1ccccc1` [PHENYLBUTYL ISOSELENOCYANATE] was tested, and the Activity (UACC-903 [1]) was “Dose-dependent effect”, the Activity (UACC-903 [3]) was “Dose-dependent effect” and the Activity (UACC-903 [4]) was “Dose-dependent effect”. The Activity (UACC-903 [5]) was “Dose-dependent effect”, the Activity (UACC-903 [6]) was 30% and the Activity (Mus musculus [7]) was “Non-toxic”. It also gave an IC50 (T98G) of 27 µM, an IC50 (PC-3) of 19 µM and an IC50 (Caco-2) of 12 µM. The IC50 (HT-1080) was 11 µM, the IC50 (UACC-903 [2]) was 10 µM and the IC50 (MDA-MB-231) was 21 µM.

For `S=C=NCc1ccccc1` [BENZYL ISOTHIOCYANATE], the Activity (UACC-903 [1]) was “Dose-dependent effect”, the Activity (UACC-903 [3]) was “Dose-dependent effect” and the Activity (UACC-903 [4]) was “Dose-dependent effect”. The Activity (UACC-903 [5]) was “Dose-dependent effect”, the Activity (UACC-903 [6]) was “inactive” and the Activity (UACC-903 [8]) was 40%. The Activity (Mus musculus [9]) was “Non-toxic”, the IC50 (T98G) was > 100 µM and the IC50 (PC-3) was > 50 µM. For the same molecule, the IC50 (Caco-2) was 15 µM, the IC50 (HT-1080) was > 50 µM and the IC50 (UACC-903 [2]) was 15 µM. For the same molecule, the IC50 (MDA-MB-231) was 42 µM.

In the case of `[Se]=C=NCCCCCCc1ccccc1` [PHENYLHEXYL ISOSELENOCYANATE], the Activity (UACC-903 [1]) is reported as “Dose-dependent effect”, the Activity (UACC-903 [3]) is reported as “Dose-dependent effect” and the Activity (UACC-903 [4]) is reported as “Dose-dependent effect”. For the same molecule, the Activity (UACC-903 [5]) was “Dose-dependent effect”, the Activity (UACC-903 [6]) was 30% and the Activity (Mus musculus [7]) was “Non-toxic”. It also gave an IC50 (T98G) of 23 µM, an IC50 (PC-3) of 14 µM and an IC50 (Caco-2) of 10 µM. The IC50 (HT-1080) was 12 µM, the IC50 (UACC-903 [2]) was 10 µM and the IC50 (MDA-MB-231) was 22 µM.

`S=C=NCCCCCCc1ccccc1` [PHENYLHEXYL ISOTHIOCYANATE] was tested, and the Activity (UACC-903 [1]) was “Dose-dependent effect”, the Activity (UACC-903 [3]) was “Dose-dependent effect” and the Activity (UACC-903 [4]) was “Dose-dependent effect”. For the same molecule, the Activity (UACC-903 [5]) was “Dose-dependent effect”, the Activity (UACC-903 [6]) was “inactive” and the Activity (UACC-903 [8]) was 40%. For the same molecule, the Activity (Mus musculus [9]) was “Non-toxic”, the IC50 (T98G) was 26 µM and the IC50 (PC-3) was 17 µM. The IC50 (Caco-2) was 49 µM, the IC50 (HT-1080) was 29 µM and the IC50 (UACC-903 [2]) was 15 µM. For the same molecule, the IC50 (MDA-MB-231) was 24 µM.

Work on `CC(=O)NC(CSC(=S)NCCCCc1ccccc1)C(=O)O` (stereo not drawn) yielded an IC50 (UACC-903 [1]) of 24 µM and an IC50 (UACC-903 [2]) of 24 µM.

`S=C=NCCCCc1ccccc1` [PHENYLBUTYL ISOTHIOCYANATE] was tested, and the Activity (UACC-903 [1]) was “Dose-dependent effect”, the Activity (UACC-903 [3]) was “Dose-dependent effect” and the Activity (UACC-903 [4]) was “Dose-dependent effect”. The Activity (UACC-903 [5]) was “Dose-dependent effect”, the Activity (UACC-903 [6]) was “inactive” and the Activity (UACC-903 [8]) was 40%. The Activity (Mus musculus [9]) was “Non-toxic”, the IC50 (T98G) was 35 µM and the IC50 (PC-3) was 24 µM. For the same molecule, the IC50 (Caco-2) was 27 µM, the IC50 (HT-1080) was 15 µM and the IC50 (UACC-903 [2]) was 16 µM. For the same molecule, the IC50 (MDA-MB-231) was 27 µM.
